In ChEMBL document CHEMBL3596177:
Activity calls are given as the source filed them. The calls are words filed in the database; no cut-off is given here.

Key:
[1] = Inhibition of Mycobacterium tuberculosis protein tyrosine phosphatase B expressed in Escherichia coli BL21/DE using pNPP substrate by spectrophotometry
Outline: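 His-tagged mPTPB from pET28b in E. coli BL21/DE3, purified on Ni-NTA. The assay ran at 25°C in 50 mM 3,3-dimethylglutarate pH 7.0 with 1 mM EDTA, ionic strength 0.15 M (NaCl). Enzyme was added last, the reaction was quenched after 10 min with NaOH, and A405 was read. IC50 was fitted as AI/A0 = IC50/(IC50+[I]).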

RAW264.7 [2] = assay: Inhibition of Mycobacterium tuberculosis protein tyrosine phosphatase B transfected in mouse RAW264.7 cells assessed as increase in ERK1/2 phosphorylation at 10 uM incubated for 1 hr followed by with IFNgamma stimulation for 1 hr by Western blotting method; type: cell-based
Outline: (§1)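 RAW264.7 mouse macrophages transfected with mPTPB, grown in DMEM with 10% FBS, penicillin/streptomycin, 37°C, 5% CO2. Cells were seeded at 4 x 10⁴ per well and treated next day with inhibitor for 1 h, then with IFN-γ (200 U/ml) for 1 h. They were washed with cold PBS and lysed on ice 30 min. Cleared lysates were Western blotted for phospho-Erk1/2 and phospho-Akt.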

RAW264.7 [3] = assay: Inhibition of Mycobacterium tuberculosis protein tyrosine phosphatase B transfected in mouse RAW264.7 cells assessed as reduction in AKT phosphorylation at 10 uM incubated for 1 hr followed by with IFNgamma stimulation for 1 hr by Western blotting method; type: cell-based; outline: as §1
[4] = Non-competitive inhibition of Mycobacterium tuberculosis protein tyrosine phosphatase B expressed in Escherichia coli BL21/DE using pNPP substrate by spectrophotometry based Lineweaver-Burk plot analysis
RAW264.7 [5] = assay: Inhibition of Mycobacterium tuberculosis protein tyrosine phosphatase B transfected in mouse RAW264.7 cells assessed as increase in ERK1/2 phosphorylation at 5 and 10 uM incubated for 1 hr followed by with IFNgamma stimulation for 1 hr by Western blotting method; type: cell-based; outline: as §1
RAW264.7 [6] = assay: Inhibition of Mycobacterium tuberculosis protein tyrosine phosphatase B transfected in mouse RAW264.7 cells assessed as reduction in AKT phosphorylation at 5 and 10 uM incubated for 1 hr followed by with IFNgamma stimulation for 1 hr by Western blotting method; type: cell-based; outline: as §1
[7] = molecular target: T1, Tyrosine-protein phosphatase non-receptor type 1 (Homo sapiens, UniProt P18031); assay: Inhibition of human PTP1B using pNPP substrate by spectrophotometry
T1 sequence (P18031 whole entry): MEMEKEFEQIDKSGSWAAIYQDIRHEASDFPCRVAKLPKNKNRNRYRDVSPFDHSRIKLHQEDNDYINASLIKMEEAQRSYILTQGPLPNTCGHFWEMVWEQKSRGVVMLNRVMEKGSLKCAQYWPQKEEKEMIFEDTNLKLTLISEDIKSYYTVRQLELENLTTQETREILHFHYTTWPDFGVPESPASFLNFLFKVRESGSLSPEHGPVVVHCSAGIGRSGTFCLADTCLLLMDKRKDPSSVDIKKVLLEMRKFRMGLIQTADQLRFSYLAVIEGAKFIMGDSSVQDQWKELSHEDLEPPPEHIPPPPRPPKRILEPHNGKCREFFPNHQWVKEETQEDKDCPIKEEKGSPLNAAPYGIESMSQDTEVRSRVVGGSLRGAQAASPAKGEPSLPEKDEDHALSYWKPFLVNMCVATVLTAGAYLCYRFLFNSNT

[8] = molecular target: T2, Tyrosine-protein phosphatase non-receptor type 11 (Homo sapiens, UniProt Q06124); assay: Inhibition of human SHP2 using pNPP substrate by spectrophotometry
T2 sequence (Q06124 whole entry): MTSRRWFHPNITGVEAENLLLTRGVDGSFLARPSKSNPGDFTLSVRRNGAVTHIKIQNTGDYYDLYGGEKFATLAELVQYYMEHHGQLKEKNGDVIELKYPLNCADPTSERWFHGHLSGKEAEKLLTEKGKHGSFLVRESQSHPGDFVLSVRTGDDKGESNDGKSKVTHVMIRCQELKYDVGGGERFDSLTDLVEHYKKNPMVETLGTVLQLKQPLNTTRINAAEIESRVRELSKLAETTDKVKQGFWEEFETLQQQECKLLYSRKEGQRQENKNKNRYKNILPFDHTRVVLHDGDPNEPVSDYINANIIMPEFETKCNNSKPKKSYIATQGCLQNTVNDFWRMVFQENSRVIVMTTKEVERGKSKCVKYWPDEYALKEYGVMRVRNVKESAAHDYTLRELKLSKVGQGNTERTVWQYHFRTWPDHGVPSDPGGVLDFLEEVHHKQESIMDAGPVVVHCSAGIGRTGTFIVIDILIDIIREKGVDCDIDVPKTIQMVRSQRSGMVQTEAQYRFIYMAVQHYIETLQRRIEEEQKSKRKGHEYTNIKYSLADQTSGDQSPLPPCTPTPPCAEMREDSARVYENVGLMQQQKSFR

[9] = molecular target: Tyrosine-protein phosphatase non-receptor type 6 (Homo sapiens, UniProt P29350); assay: Inhibition of human SHP1 using pNPP substrate by spectrophotometry
Chain of Tyrosine-protein phosphatase non-receptor type 6 (P29350 whole entry): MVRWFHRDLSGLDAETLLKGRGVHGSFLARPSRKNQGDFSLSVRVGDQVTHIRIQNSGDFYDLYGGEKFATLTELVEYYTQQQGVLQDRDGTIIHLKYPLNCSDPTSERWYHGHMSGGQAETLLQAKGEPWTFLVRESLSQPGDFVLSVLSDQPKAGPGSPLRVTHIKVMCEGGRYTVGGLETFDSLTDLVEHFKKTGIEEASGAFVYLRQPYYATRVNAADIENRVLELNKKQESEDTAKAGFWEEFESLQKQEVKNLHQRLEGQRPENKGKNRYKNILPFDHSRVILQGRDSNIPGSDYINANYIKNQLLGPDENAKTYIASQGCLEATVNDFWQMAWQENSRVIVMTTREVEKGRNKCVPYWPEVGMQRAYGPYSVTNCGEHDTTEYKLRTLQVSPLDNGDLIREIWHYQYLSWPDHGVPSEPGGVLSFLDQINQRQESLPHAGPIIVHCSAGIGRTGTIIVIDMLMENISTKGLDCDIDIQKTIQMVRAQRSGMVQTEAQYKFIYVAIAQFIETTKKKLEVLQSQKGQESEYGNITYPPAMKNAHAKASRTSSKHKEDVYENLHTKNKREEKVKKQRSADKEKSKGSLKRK

[10] = molecular target: T3, Tyrosine-protein phosphatase non-receptor type 9 (Homo sapiens, UniProt P43378); assay: Inhibition of human PTP-Meg2 using pNPP substrate by spectrophotometry
T3 sequence (P43378 whole entry): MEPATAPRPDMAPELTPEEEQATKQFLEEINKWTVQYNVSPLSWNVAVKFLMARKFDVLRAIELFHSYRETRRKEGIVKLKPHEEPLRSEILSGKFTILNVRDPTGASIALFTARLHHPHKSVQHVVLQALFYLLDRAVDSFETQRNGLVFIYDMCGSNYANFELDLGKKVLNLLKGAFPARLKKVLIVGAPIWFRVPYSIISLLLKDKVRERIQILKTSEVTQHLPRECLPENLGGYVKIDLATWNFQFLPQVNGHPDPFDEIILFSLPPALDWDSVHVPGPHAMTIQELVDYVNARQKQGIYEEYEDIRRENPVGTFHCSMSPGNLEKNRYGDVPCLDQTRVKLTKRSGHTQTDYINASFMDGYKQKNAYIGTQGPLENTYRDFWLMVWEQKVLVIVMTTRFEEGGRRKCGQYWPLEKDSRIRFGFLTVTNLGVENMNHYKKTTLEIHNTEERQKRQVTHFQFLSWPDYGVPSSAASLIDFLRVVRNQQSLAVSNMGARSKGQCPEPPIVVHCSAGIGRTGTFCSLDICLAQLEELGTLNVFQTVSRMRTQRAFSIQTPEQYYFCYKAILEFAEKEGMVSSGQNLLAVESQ

[11] = molecular target: T4, Receptor-type tyrosine-protein phosphatase C (Homo sapiens, UniProt P08575); assay: Inhibition of human CD45 using pNPP substrate by spectrophotometry
T4 sequence (P08575 whole entry): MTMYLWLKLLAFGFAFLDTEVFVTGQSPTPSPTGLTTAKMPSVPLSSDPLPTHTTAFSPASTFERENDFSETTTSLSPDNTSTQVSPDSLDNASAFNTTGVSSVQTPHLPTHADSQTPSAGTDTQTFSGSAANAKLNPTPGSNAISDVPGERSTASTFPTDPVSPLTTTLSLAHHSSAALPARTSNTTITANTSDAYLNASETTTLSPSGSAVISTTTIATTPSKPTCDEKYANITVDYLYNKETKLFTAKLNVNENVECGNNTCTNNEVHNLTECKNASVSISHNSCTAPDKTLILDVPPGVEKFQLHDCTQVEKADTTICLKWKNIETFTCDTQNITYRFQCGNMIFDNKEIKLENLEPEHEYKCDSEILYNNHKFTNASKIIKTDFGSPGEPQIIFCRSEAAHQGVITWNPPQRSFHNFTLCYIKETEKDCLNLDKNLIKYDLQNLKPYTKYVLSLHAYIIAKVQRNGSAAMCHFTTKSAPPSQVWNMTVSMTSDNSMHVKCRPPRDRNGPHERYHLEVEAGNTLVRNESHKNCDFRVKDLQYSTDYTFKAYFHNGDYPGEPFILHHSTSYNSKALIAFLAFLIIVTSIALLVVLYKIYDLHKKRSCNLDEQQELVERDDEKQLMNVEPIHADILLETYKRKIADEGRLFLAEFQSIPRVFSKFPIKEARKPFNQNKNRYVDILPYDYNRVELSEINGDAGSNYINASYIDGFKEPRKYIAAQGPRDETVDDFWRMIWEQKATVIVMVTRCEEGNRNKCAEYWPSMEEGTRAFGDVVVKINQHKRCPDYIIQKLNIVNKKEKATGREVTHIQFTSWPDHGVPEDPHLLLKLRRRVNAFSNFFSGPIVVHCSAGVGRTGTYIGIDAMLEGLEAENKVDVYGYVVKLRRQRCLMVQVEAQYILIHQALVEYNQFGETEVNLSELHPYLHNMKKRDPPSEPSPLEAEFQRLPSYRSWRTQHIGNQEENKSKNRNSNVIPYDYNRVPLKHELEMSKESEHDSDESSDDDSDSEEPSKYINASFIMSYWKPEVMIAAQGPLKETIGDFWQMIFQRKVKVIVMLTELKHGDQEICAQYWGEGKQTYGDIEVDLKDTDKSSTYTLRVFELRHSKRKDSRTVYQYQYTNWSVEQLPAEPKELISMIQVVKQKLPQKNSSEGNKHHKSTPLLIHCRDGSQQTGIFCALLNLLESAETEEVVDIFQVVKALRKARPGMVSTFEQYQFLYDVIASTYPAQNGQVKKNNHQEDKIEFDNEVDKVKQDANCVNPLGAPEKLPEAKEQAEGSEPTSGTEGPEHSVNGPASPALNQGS

[12] = molecular target: Receptor-type tyrosine-protein phosphatase epsilon (Homo sapiens, UniProt P23469); assay: Inhibition of human PTPepsilon using pNPP substrate by spectrophotometry
Chain of Receptor-type tyrosine-protein phosphatase epsilon (P23469 whole entry): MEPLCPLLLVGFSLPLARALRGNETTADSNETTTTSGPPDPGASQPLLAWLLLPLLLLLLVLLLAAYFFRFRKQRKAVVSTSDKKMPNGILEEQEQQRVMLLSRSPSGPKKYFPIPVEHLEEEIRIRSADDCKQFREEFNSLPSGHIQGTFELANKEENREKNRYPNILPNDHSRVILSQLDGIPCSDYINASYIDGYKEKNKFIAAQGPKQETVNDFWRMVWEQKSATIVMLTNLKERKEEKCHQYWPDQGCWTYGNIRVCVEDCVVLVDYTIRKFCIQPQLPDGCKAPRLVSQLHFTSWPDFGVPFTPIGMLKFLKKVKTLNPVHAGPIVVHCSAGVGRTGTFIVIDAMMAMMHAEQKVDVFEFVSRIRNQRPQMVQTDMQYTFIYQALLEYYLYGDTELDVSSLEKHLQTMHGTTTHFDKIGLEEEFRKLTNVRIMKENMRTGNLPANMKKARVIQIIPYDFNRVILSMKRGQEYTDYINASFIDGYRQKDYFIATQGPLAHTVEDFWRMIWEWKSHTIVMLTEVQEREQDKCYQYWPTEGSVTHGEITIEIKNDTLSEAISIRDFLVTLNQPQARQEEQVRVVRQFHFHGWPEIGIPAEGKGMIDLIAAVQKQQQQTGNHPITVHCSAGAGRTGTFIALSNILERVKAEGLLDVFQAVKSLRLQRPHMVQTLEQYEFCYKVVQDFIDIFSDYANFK

[13] = molecular target: Dual specificity protein phosphatase 3 (Homo sapiens, UniProt P51452); assay: Inhibition of human VHR using pNPP substrate by spectrophotometry
Chain of Dual specificity protein phosphatase 3 (P51452 whole entry): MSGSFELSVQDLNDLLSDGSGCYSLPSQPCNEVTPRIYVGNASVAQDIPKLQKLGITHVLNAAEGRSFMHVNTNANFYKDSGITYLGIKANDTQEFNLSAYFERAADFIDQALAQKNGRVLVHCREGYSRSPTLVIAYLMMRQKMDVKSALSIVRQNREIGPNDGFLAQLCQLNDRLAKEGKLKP

Laforin = molecular target: T5, Laforin (Homo sapiens, UniProt O95278); assay: Inhibition of human laforin using pNPP substrate by spectrophotometry
T5 sequence (O95278 whole entry): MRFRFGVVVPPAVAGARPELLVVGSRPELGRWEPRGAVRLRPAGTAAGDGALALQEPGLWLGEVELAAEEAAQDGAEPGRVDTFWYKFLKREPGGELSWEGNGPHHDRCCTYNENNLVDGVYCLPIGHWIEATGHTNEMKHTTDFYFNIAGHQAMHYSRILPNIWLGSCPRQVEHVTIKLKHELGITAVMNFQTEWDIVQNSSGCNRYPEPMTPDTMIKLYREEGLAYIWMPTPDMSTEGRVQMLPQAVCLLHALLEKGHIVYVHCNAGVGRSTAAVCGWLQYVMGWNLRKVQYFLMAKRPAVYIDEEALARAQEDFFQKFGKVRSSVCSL

[14] = Selectivity index, ratio of IC50 for human PTP1B to IC50 for Mycobacterium tuberculosis protein tyrosine phosphatase B
[15] = Selectivity index, ratio of IC50 for human SHP2 to IC50 for Mycobacterium tuberculosis protein tyrosine phosphatase B
[16] = Selectivity index, ratio of IC50 for human SHP1 to IC50 for Mycobacterium tuberculosis protein tyrosine phosphatase B
[17] = Selectivity index, ratio of IC50 for human PTP-Meg2 to IC50 for Mycobacterium tuberculosis protein tyrosine phosphatase B
[18] = Selectivity index, ratio of IC50 for human CD45 to IC50 for Mycobacterium tuberculosis protein tyrosine phosphatase B
[19] = Selectivity index, ratio of IC50 for human PTPepsilon to IC50 for Mycobacterium tuberculosis protein tyrosine phosphatase B
[20] = Selectivity index, ratio of IC50 for human VHR to IC50 for Mycobacterium tuberculosis protein tyrosine phosphatase B
[21] = Selectivity index, ratio of IC50 for human laforin to IC50 for Mycobacterium tuberculosis protein tyrosine phosphatase B

## O=C(O)c1cc2sc(Nc3ccc([N+](=O)[O-])cc3)nc2cc1O
[1]
  IC50: 50 µM

## O=C(O)c1cc2sc(Nc3ccccc3Cl)nc2cc1O
[1]
  IC50: 30 µM

## O=C(O)CN1CC(=O)Oc2cc(O)c(C(=O)O)cc21
[1]
  IC50: > 100 µM

## O=C1COc2cc(O)c(C(=O)O)cc2N1
[1]
  IC50: > 100 µM

## O=C(O)c1cc2nc(NCc3ccccc3)oc2cc1O
[1]
  IC50: > 100 µM

## O=C(O)c1cc2nc(-c3ccccc3)oc2cc1O
[1]
  IC50: 27 µM

## O=C(O)c1cc2sc(Nc3ccc(F)cc3)nc2cc1O
[1]
  IC50: 65 µM

## Cc1ccccc1Nc1nc2cc(O)c(C(=O)O)cc2s1
[1]
  IC50: 31 µM

## O=C(O)c1cc2sc(Nc3ccc(Cl)cc3Cl)nc2cc1O
[1]
  IC50: 5 µM

## O=C(O)c1cc2[nH]c(-c3ccccc3)nc2cc1O
[1]
  IC50: 32 µM

## O=C(O)c1cc2sc(Nc3ccccc3)nc2cc1O
[1]
  IC50: 25 µM
RAW264.7 [2]
  inhibition: inactive
RAW264.7 [3]
  inhibition: inactive

## O=C(O)c1cc2[nH]c(=O)oc2cc1O
[1]
  IC50: > 100 µM

## O=C(O)c1ccc2nc(Nc3ccccc3)sc2c1O
[1]
  IC50: 71 µM

## O=C(O)c1cc2sc(Nc3cccc(Cl)c3)nc2cc1O
[1]
  IC50: 21 µM

## CC(C)(C)c1ccc(Nc2nc3cc(O)c(C(=O)O)cc3s2)cc1
[1]
  IC50: 41 µM

## O=C(O)c1cc2sc(Nc3cccc4ccccc34)nc2cc1O
[1]
  IC50: 60 µM

## O=C(O)c1cc2sc(Nc3ccc(Cl)cc3)nc2cc1O
[1]
  IC50: 13 µM

## Cc1cccc(Nc2nc3cc(O)c(C(=O)O)cc3s2)c1
[1]
  IC50: 15 µM

## O=C(O)c1cc2sc(Nc3cccc(Br)c3)nc2cc1O
[1]
  IC50: 2 µM
[4]
  Ki: 1.5 µM
RAW264.7 [5]
  inhibition: Dose-dependent effect
RAW264.7 [6]
  inhibition: Dose-dependent effect
[7]
  IC50: 65 µM
[8]
  IC50: 50 µM
[9]
  IC50: 78 µM
[10]
  IC50: 69 µM
[11]
  IC50: > 100 µM
[12]
  IC50: > 400 µM
[13]
  IC50: 43 µM
Laforin
  IC50: 56 µM
[14]
  Ratio IC50: > 20
[15]
  Ratio IC50: > 20
[16]
  Ratio IC50: > 20
[17]
  Ratio IC50: > 20
[18]
  Ratio IC50: > 20
[19]
  Ratio IC50: > 20
[20]
  Ratio IC50: > 20
[21]
  Ratio IC50: > 20

## CCNc1nc2cc(C(=O)O)c(O)cc2o1
[1]
  IC50: > 100 µM
